Here are results for six molecules from ChEMBL document CHEMBL4725354 (J Med Chem, 2020).

Calls of active or inactive are those of the source. The calls are words filed in the database; no cut-off is given here.

Series [1] has as its target T1, ATP-dependent translocase ABCB1 (Homo sapiens, UniProt P08183). The series can be described thus: Inhibition of human ABCB1-mediated multidrug resistance in human A2780/ADR cells assessed as potentiation of doxorubicin-induced cytotoxicity by measuring half maximal reversal concentration after 72 hrs by MTT assay. Format: cell-based. In general terms: Tetrazolium assays rely on reduction of a dye to a coloured formazan, in cell work by metabolically active cells.

The target in series [2] is T2, ABCG2 (Homo sapiens, UniProt Q9UNQ0).
T2 sequence (Q9UNQ0 whole entry): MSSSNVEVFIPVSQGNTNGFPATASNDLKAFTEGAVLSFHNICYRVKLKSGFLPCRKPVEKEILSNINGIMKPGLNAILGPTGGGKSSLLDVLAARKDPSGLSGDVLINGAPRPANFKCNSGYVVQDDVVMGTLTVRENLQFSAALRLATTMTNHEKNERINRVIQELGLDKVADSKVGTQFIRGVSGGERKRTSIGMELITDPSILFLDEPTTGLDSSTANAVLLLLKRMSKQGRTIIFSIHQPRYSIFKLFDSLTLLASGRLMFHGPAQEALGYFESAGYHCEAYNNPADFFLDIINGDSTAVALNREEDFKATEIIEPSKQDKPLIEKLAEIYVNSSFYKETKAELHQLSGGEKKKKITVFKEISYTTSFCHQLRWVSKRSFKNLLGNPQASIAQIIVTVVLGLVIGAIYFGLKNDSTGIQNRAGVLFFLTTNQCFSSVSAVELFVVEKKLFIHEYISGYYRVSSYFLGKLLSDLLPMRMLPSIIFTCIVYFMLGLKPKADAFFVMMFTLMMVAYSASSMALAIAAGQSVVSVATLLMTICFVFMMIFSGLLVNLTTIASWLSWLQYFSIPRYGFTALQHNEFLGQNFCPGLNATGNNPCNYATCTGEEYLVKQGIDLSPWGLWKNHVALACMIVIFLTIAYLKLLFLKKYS
Nature of the series: Inhibition of human ABCG2 expressed in MDCK2 cells co-expressing GFP preincubated for 30 mins followed by Hoechst 33342 addition and measured every 60 sec for 120 mins by fluorescence assay relative to control. To be noted: probe Hoechst 33342, read-out: Imax. Format: cell-based, MDCK-II. The method in brief:
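MDCK II cells transfected with human ABCG2 cDNA C-terminally fused to GFP. Steady-state means vs log concentration fitted by 3- or 4-parameter logistic to give IC50.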

Series [3] has as its target Multidrug resistance-associated protein 1 (Homo sapiens, UniProt P33527). The series can be described thus: Inhibition of human ABCC1-mediated multidrug resistance in MDCK2 cells assessed as potentiation of doxorubicin-induced cytotoxicity by measuring half maximal reversal concentration after 72 hrs by MTT assay. It is filed as cell-based. To be noted: mdck-ii.
The test system of series [4] is MDCK-II. Nature of the series: Cytotoxicity against MDCK2 cells over expressing human ABCG2 at 10 uM assessed as reduction in cell viability after 72 hrs by MTT assay. The conditions noted are these: dog. Format: ADME, cell-based, Canis lupus familiaris. Put shortly: (§1)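 Single-concentration screen at 10 µM in MDCK II BCRP and parental MDCK II cells. MTT assay, 72 h at 37 °C, 5% CO2. Viability referenced to culture medium (100%) and 10% DMSO (0%). Mean ± SEM of at least three independent experiments with duplicates.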

The target in series [5] is T3, Broad substrate specificity ATP-binding cassette transporter ABCG2 (Homo sapiens, UniProt Q9UNQ0).
T3 sequence (Q9UNQ0 whole entry): T2 sequence (Q9UNQ0 whole entry)
The series can be described thus: Inhibition of human ABCG2 expressed in MDCK2 cells co-expressing GFP preincubated for 15 mins followed by pheophorbideA addition and measured after 2 hrs by flow cytometric analysis. It is filed as cell-based, MDCK-II. The method in brief: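 Pheophorbide A added to 0.5 µM final and incubated 2 h. Read by flow cytometry (ex 488, em 695/50 nm); GFP expression checked at 525/30 nm. IC50 from 3- or 4-parameter logistic fit.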
Background: In flow cytometry, cells or beads pass a laser one at a time.

The subject of series [6] is MDCK-II. Nature of the series: Cytotoxicity against MDCK2 cells assessed as reduction in cell viability at 10 uM after 72 hrs by MTT assay. Format: cell-based, Canis lupus familiaris. The conditions noted are these: dog. Put shortly: as §1
The target of series [7] is T1, ATP-dependent translocase ABCB1. The series can be described thus: Inhibition of human ABCB1 expressed in A2780/ADR cells preincubated for 30 mins followed by calcein AM addition and measured every 60 secs for 60 mins by fluorescence assay. Format: cell-based. Put shortly:
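ABCB1 in A2780/ADR cells (kept resistant by one passage in 1 µM doxorubicin every 10 passages). 30,000 cells per well in Krebs-HEPES buffer, preincubated 30 min at 37 °C with inhibitor. Calcein AM added from a 3.125 µM solution. Fluorescence (ex 485, em 520 nm) read every 60 s for 60 min. Initial linear slopes vs log concentration fitted to give IC50.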

The target in series [8] is T2, ABCG2. The series can be described thus: Inhibition of human ABCG2 expressed in MDCK2 cells co-expressing GFP preincubated for 15 mins followed by pheophorbideA addition and measured after 2 hrs by flow cytometric analysis relative to control. Format: cell-based, MDCK-II. To be noted: probe pheophorbide A, read-out: Imax.
The target in series [9] is T3, Broad substrate specificity ATP-binding cassette transporter ABCG2. The series can be described thus: Inhibition of human ABCG2 expressed in MDCK2 cells co-expressing GFP preincubated for 30 mins followed by Hoechst 33342 addition and measured every 60 sec for 120 mins by fluorescence assay. Format: cell-based, MDCK-II. The method in brief:
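MDCK II cells transfected with human ABCG2 cDNA C-terminally fused to GFP. Hoechst 33342 added at 1 µM final. Fluorescence (ex 355, em 460 nm) read every 60 s for 120 min. Steady-state means vs log concentration fitted by 3- or 4-parameter logistic to give IC50.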

For series [10], the system named is ABCG2. Nature of the series: Therapeutic ratio of GI50 for Growth inhibition of MDCK2 cells over expressing human ABCG2 to IC50 for inhibition of human ABCG2 expressed in MDCK2 cells co-expressing GFP preincubated for 15 mins followed by pheophorbideA addition and measured after 2 hrs by flow cytometric analysis. To be noted: dog, MDCK2 cells overexpressing human ABCG2, probe pheophorbide A; read-out: TI. Format: toxicity, cell-based.

For series [11], the system named is ABCG2. The series can be described thus: Therapeutic ratio of GI50 for Growth inhibition of MDCK2 cells over expressing human ABCG2 to IC50 for inhibition of human ABCG2 expressed in MDCK2 cells co-expressing GFP preincubated for 30 mins followed by Hoechst 33342 addition and measured every 60 sec for 120 mins by fluorescence assay. The conditions noted are these: dog, MDCK2 cells overexpressing human ABCG2, probe Hoechst 33342; read-out: TI. It is filed as toxicity, cell-based.

A short description of series [12]: Growth inhibition of MDCK2 cells after 72 hrs by MTT assay. It is filed as cell-based, Canis lupus familiaris, MDCK-II. To be noted: dog. The method in brief:
(§2)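 MTT viability assay. Compound dilutions in culture medium (3.2 to 1000 µM as prepared). About 2,000 cells per well, 72 h at 37 °C, 5% CO2. Culture medium set as 100% and 10% DMSO as 0% viability. MTT added for 1 h, formazan dissolved in DMSO, absorbance read at 570 nm with 690 nm background. GI50 from nonlinear regression of absorbance vs log concentration; at least three independent experiments, duplicates, mean ± SEM.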

Series [13] in a line: Growth inhibition of MDCK2 cells over expressing human ABCG2 after 72 hrs by MTT assay. It is filed as ADME, cell-based, Canis lupus familiaris, MDCK-II. To be noted: dog, MDCK2 cells overexpressing human ABCG2. The method in brief: as §2
Series [14] deals with T3, Broad substrate specificity ATP-binding cassette transporter ABCG2. The series can be described thus: Inhibition of ABCG2 in human MCF7/MX cells at 1 uM incubated for 2 hrs in presence of pheophorbide A by confocal laser scanning microscopic method. It is filed as cell-based. The conditions noted are these: mcf7x. Put shortly: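 MCF-7/MX cells, 1×10^5 per dish, grown 48 h to 50-60% confluence, then switched to Krebs-HEPES buffer. Pheophorbide A (0.5 µM) applied with inhibitor (1 µM) for 2 h at 37 °C, 5% CO2. Confocal imaging at ex 405 nm, em 662-737 nm, stage at 37 °C; parental MCF-7 imaged for comparison.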

Series [15] is described as follows: Effect on total ABCG2 in MDCK2 cells at 0.5 uM after 4 to 7 days by Western blot analysis. Format: ADME, cell-based, Canis lupus familiaris. To be noted: dog, mdck-ii, time 4-7 day. The method in brief:
(§3)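 ABCG2-GFP MDCK II cells seeded in T25 flasks (86,000 for 4 days, 17,200 for 7 days). Exposed to modulator (10 nM) and/or SN-38 (0.5 µM) for 4 or 7 days. 15 µg protein run on stain-free 10% SDS-PAGE and transferred to PVDF. Probed with BXP-21 (1:200, overnight, 4 °C) and HRP secondary, ECL detection. Bands normalised to total protein and to the untreated control; one-sample t-test.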
(A western blot detects proteins with antibodies after separation by electrophoresis.)

Series [16] can be described thus: Up regulation of ABCG2 in MDCK2 cells at 0.5 uM after 7 days by Western blot analysis. Format: functional, Canis lupus familiaris, MDCK-II. The conditions noted are these: time 7 day. The method in brief: as §3
The test system of series [17] is MDCK-II. The series can be described thus: Cytotoxicity against MDCK2 cells over expressing human ABCG2 assessed as reduction in cell viability at 0.5 uM by after 3 days by MTT assay. To be noted: Canis lupus familiaris, time 3.0 day. It is filed as functional, cell-based.
Series [18] can be described thus: Up regulation of ABCG2 in MDCK2 cells at 0.5 uM after 4 days by Western blot analysis. Format: functional, Canis lupus familiaris, MDCK-II. The conditions noted are these: time 4 day. The method in brief: as §3

T1 sequence (P08183 whole entry): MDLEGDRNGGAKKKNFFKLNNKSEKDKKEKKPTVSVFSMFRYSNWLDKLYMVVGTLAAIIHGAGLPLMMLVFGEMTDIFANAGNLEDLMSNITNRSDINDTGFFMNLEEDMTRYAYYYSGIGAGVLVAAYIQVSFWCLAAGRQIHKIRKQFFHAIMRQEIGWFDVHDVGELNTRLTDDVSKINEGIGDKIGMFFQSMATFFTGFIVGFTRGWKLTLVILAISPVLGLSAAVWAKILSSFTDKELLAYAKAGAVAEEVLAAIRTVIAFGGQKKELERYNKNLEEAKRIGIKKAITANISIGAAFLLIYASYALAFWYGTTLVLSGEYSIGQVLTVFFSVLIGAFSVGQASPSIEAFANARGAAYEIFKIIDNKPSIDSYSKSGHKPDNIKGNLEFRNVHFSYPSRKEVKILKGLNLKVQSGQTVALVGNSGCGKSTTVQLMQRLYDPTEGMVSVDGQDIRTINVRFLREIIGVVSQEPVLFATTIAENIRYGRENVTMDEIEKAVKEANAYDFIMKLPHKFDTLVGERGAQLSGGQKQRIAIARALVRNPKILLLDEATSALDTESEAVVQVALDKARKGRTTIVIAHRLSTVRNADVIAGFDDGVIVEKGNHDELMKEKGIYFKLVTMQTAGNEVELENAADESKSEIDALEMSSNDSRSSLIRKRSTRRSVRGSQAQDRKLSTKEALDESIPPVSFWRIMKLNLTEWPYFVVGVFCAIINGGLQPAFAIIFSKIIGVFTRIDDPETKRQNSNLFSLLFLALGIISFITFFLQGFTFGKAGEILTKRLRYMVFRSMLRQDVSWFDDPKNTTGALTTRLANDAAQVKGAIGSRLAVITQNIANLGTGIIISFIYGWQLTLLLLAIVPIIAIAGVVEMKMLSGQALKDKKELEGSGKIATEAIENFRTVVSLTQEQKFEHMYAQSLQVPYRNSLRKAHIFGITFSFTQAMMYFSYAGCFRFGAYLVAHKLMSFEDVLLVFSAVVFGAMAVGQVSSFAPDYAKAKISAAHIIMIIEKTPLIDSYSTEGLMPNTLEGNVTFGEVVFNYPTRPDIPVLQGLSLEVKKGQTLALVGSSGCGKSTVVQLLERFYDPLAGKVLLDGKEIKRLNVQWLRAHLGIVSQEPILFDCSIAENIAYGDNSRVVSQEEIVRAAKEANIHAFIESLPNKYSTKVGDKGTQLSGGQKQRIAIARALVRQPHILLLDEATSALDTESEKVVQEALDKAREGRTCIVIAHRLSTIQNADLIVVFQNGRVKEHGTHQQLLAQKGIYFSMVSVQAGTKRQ
Chain of Multidrug resistance-associated protein 1 (P33527 whole entry): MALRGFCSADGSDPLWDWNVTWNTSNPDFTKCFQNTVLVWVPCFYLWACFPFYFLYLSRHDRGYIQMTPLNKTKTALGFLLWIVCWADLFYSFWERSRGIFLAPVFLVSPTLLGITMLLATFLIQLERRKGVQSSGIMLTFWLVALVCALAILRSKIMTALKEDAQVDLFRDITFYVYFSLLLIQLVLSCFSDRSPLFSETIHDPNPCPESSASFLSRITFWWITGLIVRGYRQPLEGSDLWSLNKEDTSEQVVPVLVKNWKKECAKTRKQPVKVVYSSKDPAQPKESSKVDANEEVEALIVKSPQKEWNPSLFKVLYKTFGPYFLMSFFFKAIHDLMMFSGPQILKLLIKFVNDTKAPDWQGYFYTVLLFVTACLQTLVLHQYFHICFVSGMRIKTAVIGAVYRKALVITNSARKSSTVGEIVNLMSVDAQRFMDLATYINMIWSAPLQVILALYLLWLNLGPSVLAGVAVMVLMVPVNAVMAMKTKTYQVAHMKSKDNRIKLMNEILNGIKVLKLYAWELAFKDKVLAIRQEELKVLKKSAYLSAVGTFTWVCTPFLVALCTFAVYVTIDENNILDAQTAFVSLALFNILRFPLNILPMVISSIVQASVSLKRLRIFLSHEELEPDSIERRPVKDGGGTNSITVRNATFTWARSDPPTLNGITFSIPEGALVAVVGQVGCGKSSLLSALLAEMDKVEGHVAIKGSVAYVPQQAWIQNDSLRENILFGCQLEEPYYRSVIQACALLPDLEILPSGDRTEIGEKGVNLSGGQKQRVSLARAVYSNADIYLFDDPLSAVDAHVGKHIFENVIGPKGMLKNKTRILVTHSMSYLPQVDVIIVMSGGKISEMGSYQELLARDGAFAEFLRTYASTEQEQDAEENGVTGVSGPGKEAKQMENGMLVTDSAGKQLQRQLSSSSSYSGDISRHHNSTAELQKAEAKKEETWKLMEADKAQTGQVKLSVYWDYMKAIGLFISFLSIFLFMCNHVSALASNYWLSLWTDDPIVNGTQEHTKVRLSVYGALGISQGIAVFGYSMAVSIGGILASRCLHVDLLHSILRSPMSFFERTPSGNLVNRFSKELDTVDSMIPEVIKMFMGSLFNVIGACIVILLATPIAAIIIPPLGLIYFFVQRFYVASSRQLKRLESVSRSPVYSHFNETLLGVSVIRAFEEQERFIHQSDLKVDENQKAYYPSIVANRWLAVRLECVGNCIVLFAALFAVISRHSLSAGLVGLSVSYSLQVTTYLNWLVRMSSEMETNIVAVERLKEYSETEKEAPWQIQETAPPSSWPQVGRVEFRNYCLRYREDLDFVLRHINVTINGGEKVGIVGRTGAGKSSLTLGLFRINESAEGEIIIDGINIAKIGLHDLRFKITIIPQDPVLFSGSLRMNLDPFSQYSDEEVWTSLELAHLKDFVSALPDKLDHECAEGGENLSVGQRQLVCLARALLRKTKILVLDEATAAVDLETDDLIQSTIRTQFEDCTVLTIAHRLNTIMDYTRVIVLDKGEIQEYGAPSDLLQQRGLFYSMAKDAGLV

What is called IC50 is the concentration needed to halve the response being measured. Consider `COc1cc(Nc2cc(C)nc(-c3ccccc3)n2)ccc1Br`, for which the “inhibition (INH)” value in series [1] and in series [3] was “Not Active” each time. Further, the figures for the Emax at 2 h on ABCG2 [2] and at ABCG2 [8] were 100% and 53%, respectively. Moreover, the Activity entry with MDCK-II [4] and in the series with MDCK-II [6] was “Non-Toxic” in each case. Further, the IC50 is 328 nM in series [5], 5030 nM in series [7] and 280 nM in series [9].

As to `Cc1cc(Nc2cccc(Br)c2)nc(-c2ccccc2)n1`, the “inhibition (INH)” value in series [1] and in [3] was “Not Active” each time. For the same molecule, the Emax at 2 h was found to be 100% on ABCG2 [2] and 83% on ABCG2 [8]. The Activity entry in the series with MDCK-II [4] and in the series on MDCK-II [6] was “Non-Toxic” throughout. The IC50 in series [5] is 386 nM; in series [7], 7140 nM; in series [9] it was 892 nM.

Turning to `Cc1cc(Nc2cccc(Cl)c2)nc(-c2ccccc2)n1`, the “inhibition (INH)” value in series [1] and in [3] was “Not Active” in each case. For the same molecule, the Emax at 2 h on ABCG2 [2] and on ABCG2 [8] was 100% in each case. The Activity result in the series with MDCK-II [4] and with MDCK-II [6] was “Non-Toxic” in each case. Moreover, the IC50 in series [5] is 1000 nM; in series [7] it was 5920 nM; in [9], 811 nM.

A word on the GI50: it is the concentration at which growth is held to half of that of the control. Turning to `COc1ccc(Nc2cc(C)nc(-c3ccccc3)n2)cc1C(F)(F)F`, the “inhibition (INH)” value in [1] and in [3] was “Not Active” in each case. The Emax at 2 h at ABCG2 [2] was found to be 100%; on ABCG2 [8] it was 83%. Moreover, the Activity entry with MDCK-II [4] and in the series on MDCK-II [6] was “Toxic” each time. The selectivity ratio at 2 h with ABCG2 [10] was found to be 15. Further, the IC50 in series [5] is 544 nM; in series [7] it was 7300 nM; in [9], 598 nM. Moreover, the selectivity ratio in the series with ABCG2 [11] is 14. The GI50 at 72 h in series [12] was found to be 10100 nM; in series [13], 8400 nM.

For the molecule `Cc1cc(Nc2ccc3nccnc3c2)nc(-c2ccccc2)n1`, the Activity result in the series on MDCK-II [4] and with MDCK-II [6] was “Non-Toxic” each time. The IC50 in [5] was 312 nM; in series [7], 13400 nM. At ABCG2 [8], the Emax at 2 h worked out at 100%. For the same molecule, the “inhibition (INH)” value in series [14] is “Active”.

Turning to `CCc1c2c(nc3ccc(O)cc13)-c1cc3c(c(=O)n1C2)COC(=O)C3(O)CC` (stereo not given), the Activity result in [15] is given as “Non-Toxic”. In addition, the “fold change (FC)” value stood at 5 in [16] and 2 in [18]. Besides, the outcome in the series with MDCK-II [17] was inactive.
